Screening results from PubChem BioAssay.
Shown are actives, neighbours in structure and some others; about 1.4% of the full set was active somewhere.
hiPSC survival – enhancers of human iPSC single-cell survival | hiPSC single-cell survival, ATPlite luminescence; 100% = ROCK inhibitor wells, 0% = DMSO | survival enhancement, % at 20 µM | 0.044% of 360,000 active | AID 602274; in the data active = survival enhancement above about 18%;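 also: cells exposed to compounds for 16 hours before the ATP read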
HKDC1 inh – blocks human hexokinase HKDC1 activity; inhibition, % at 20 µM; recombinant HKDC1, G6PDH/diaphorase resazurin coupled fluorescence; 0.16% of 340,000 active; Q2TB90; AID 493160;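 active = inhibition above about 35% when tested at 20 µM, limit read from the data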;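 also: plate controls were DMSO wells with enzyme for no effect and DMSO wells lacking enzyme for full effect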
Target sequence (Q2TB90 whole entry, looked up): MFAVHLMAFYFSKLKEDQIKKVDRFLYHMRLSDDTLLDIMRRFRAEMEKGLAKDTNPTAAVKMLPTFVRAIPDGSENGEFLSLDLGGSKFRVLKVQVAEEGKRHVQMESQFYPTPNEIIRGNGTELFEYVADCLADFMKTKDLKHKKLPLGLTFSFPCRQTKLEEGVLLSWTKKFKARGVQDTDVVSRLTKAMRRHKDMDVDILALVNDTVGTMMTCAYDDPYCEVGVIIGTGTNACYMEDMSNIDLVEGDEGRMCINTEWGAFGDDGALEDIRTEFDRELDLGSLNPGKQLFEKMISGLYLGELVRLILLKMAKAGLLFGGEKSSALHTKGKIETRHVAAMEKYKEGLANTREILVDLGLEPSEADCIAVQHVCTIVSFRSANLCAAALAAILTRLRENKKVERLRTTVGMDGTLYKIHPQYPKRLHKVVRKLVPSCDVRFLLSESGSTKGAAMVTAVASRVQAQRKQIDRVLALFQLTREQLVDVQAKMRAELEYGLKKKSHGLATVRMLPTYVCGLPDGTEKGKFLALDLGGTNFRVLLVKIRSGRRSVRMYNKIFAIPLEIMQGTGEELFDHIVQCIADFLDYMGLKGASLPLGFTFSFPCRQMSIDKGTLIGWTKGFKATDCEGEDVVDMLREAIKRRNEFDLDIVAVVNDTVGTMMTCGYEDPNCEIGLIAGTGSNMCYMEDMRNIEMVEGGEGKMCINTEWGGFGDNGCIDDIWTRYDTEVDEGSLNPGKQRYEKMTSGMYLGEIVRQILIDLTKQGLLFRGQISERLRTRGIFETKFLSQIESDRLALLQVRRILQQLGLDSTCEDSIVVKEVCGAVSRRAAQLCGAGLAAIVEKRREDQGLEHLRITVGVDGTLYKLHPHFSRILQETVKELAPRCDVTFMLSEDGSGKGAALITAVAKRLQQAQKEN
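Assay system: in-house recombinant HK5 (HKDC1) enzyme. Input: HKDC1 at 5 µg/mL. Medium: Tris pH 8.0 buffer with MgCl2, Tween-20, BSA, BME. Dosing: single 20 µM dose. Schedule: 90 min reaction incubation at room temperature, dark. Signal: resazurin-to-resorufin fluorescence via G6PDH and diaphorase coupling, 525/613 nm. Controls: DMSO-enzyme wells negative, buffer-substituted wells positive.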
APOBEC3G inh – APOBEC3G (human) deaminase inhibition. recombinant A3G, ssDNA deamination FAM/TAMRA fluorescence. inhibition, % at 20 µM. 0.28% of 330,000 active. AID 493012;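 active = inhibition of at least 40% at 20 µM, with no more than 30% in the related APOBEC3A deaminase screen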;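 also: plate controls were DMSO wells with A3G for no effect and wells lacking A3G enzyme for full effect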
A3A deaminase – human APOBEC3A DNA deaminase inhibition. recombinant A3A, FAM/TAMRA ssDNA deamination fluorescence. P31941. inhibition, % at 20 µM. 0.41% of 330,000 active;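 active = at least 40% inhibition at 20 µM here, with at most 30% in a related deaminase screen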;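 also: plate controls were A3A with DMSO for no effect and wells lacking A3A enzyme for full effect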
PfG6PD inh – PfG6PD (Plasmodium falciparum) enzyme inhibition. PfGluPho enzyme, NADPH resazurin-diaphorase fluorescence. inhibition, % at 20 µM. 0.78% of 350,000 active. AID 504690;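 active = inhibition reaching at least a set limit at 20 µM in the primary screen, cut at about 59% in these data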;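 also: 0% = DMSO wells with substrate and 100% = DMSO wells lacking glucose-6-phosphate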
The depositor's hits bear a star.

Cc1c(C(=O)NCc2ccccc2C(F)(F)F)sc(=O)n1Cc1ccc2ccccc2c1 was read as hiPSC survival 20*.
For Cc1c([N+](=O)[O-])cc(N2C(=O)C=CC2=O)cc1[N+](=O)[O-] the results were hiPSC survival 4, HKDC1 inh -6 and PfG6PD inh 101*.
For COC1=C(C)C(=O)C2=C(C1=O)C1C3CC4=C(C(=O)C(OC)=C(C)C4=O)C(CNC(=O)C(C)=O)N3C(C#N)C(C2)N1C (stereo not drawn) the results were hiPSC survival -3, HKDC1 inh 60* and PfG6PD inh 120*.
Screening O=C(CNC(=O)c1ccc(Br)o1)NCC(=O)OCc1ccccc1 returned hiPSC survival 0, HKDC1 inh -3, APOBEC3G inh -13, A3A deaminase -1 and PfG6PD inh -13.
`O=C1c2c([N+](=O)[O-])cc([N+](=O)[O-])cc2S(=O)N1Cc1ccccc1` (stereo not drawn) gave hiPSC survival 0, HKDC1 inh 4, APOBEC3G inh 38, A3A deaminase 2 and PfG6PD inh 62*.
Screening CCOC(=O)c1c(NC(N)=O)sc(C)c1C returned hiPSC survival 1, HKDC1 inh -5, APOBEC3G inh 1, A3A deaminase -2 and PfG6PD inh -11.
`CCN1/C(=C/c2ccc3cc(C)ccc3[n+]2C)Sc2ccc3sccc3c21` gave hiPSC survival -5, HKDC1 inh 11 and PfG6PD inh 65*.
Screening Cc1ccc(-n2c(N)c(C(=O)N3CCOCC3)sc2=S)cc1 returned hiPSC survival -1, HKDC1 inh -14, APOBEC3G inh 40, A3A deaminase 8 and PfG6PD inh 53.
`CC1OC(CC(=O)O)CC2=C1C(=O)c1c(O)cccc1C2=O` (stereo not drawn) gave hiPSC survival -1, HKDC1 inh 31 and PfG6PD inh 131*.
For COc1ccc(-c2csc(NC(=O)c3cc(=O)c4ccccc4o3)n2)cc1OC the results were hiPSC survival 0, HKDC1 inh 12, APOBEC3G inh -7, A3A deaminase -2 and PfG6PD inh 67*.
For CS(=O)(=O)N(Cc1cc2ccccc2[nH]c1=O)C1CCCCC1 the results were hiPSC survival 27*, HKDC1 inh -6, APOBEC3G inh -5, A3A deaminase -3 and PfG6PD inh 0.
`Cc1ccccc1C(=O)Nc1sc2c(c1C(=O)O)CCC2` gave hiPSC survival 1, HKDC1 inh -8, APOBEC3G inh -8, A3A deaminase -3 and PfG6PD inh 8.
`Cc1nc2c(C(=O)NCc3ccco3)cnn2c(C)c1Cc1ccc(F)cc1Cl` gave hiPSC survival 0, HKDC1 inh 6, APOBEC3G inh -5, A3A deaminase -3 and PfG6PD inh -1.
Screening CCOc1ccc(-n2c(N)c(C(=O)NCc3cccnc3)sc2=S)cc1 returned hiPSC survival 1, HKDC1 inh -4, APOBEC3G inh -3, A3A deaminase -1 and PfG6PD inh 53.
Screening CCOc1ccc(C(=O)NC(=S)Nc2ccc(N3CCCCC3)cc2)cc1[N+](=O)[O-] returned hiPSC survival 3, HKDC1 inh -7, APOBEC3G inh -6, A3A deaminase 0 and PfG6PD inh 64*.
`Cc1ccc2nc(N3C(=O)C(O)=C(C(=O)c4ccc(C)o4)C3c3ccco3)sc2c1` (stereo not drawn) gave hiPSC survival -1, HKDC1 inh 13, APOBEC3G inh 18, A3A deaminase 19 and PfG6PD inh -1.
`O=c1c(Cl)c(Cl)cnn1Cc1nnc(-c2ccccc2Br)o1` gave hiPSC survival 26*, HKDC1 inh 13, APOBEC3G inh -5, A3A deaminase -1 and PfG6PD inh 14.
For COc1ccc(CCNC(=O)c2ccc3nc(-c4ccco4)c(-c4ccco4)nc3c2)cc1OC the results were hiPSC survival 0, HKDC1 inh 27, APOBEC3G inh 84, A3A deaminase 74 and PfG6PD inh 62*.
Oc1ccc(-c2onc(C(F)(F)F)c2-c2cscn2)c(O)c1 was read as hiPSC survival 20*, HKDC1 inh 6, APOBEC3G inh 0, A3A deaminase -1 and PfG6PD inh -24.
For Cc1ccc(Cc2c(-c3ccccc3)nc3cc(C)ccn23)cc1 the results were hiPSC survival -1 and PfG6PD inh 23.
